Consider 6 molecules from ChEMBL document CHEMBL2417500, “Cytotoxic diterpenoid pseudodimers from the Korean sponge Phorbas gukhulensis” (J Nat Prod, 2013).

Test [1] has as its system A549. Briefly: Cytotoxicity against human A549 cells by MTT assay. Format: functional. As to conditions: read-out: LC50 (the source's name). The essentials: (§1)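 LC50 is the concentration giving a 50% drop in cell viability relative to untreated controls without inhibitor. It is read from dose–response curves for each sample and reported as mean ± SD of three independent experiments (n = 3).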
For orientation: Tetrazolium dyes change colour on reduction, which living cells bring about.

Test [2] addresses Sodium/potassium-transporting ATPase. In words: Inhibition of Na+/K+-ATPase (unknown origin). Format: protein-complex assay, Homo sapiens.
In test [3] the test system is K562. In words: Cytotoxicity against human K562 cells by MTT assay. As to conditions: read-out: LC50 (the source's name). Format: functional. The method, boiled down:
as §1

A short description of test [4]: Inhibition of isocitrate lyase (unknown origin).
Test [5] can be described thus: Inhibition of sortase A (unknown origin).
For test [6], the system named is K562. In words: Ratio of doxorubicin LC50 to compound LC50 for human K562 cells. Format: functional.

pIC50: −log10 of the molar value. Bounds are passed on as bounds.

In general, pIC50 refers to −log10 of the IC50, conventionally taken in molar units. Higher therefore signals a low IC50. As for `CO[C@@H](NC(C)=O)[C@H](O)[C@]1(C)CC[C@H](C(C)C)[C@@H]1c1cc([C@]2(O)Cc3cc(O)c(=O)c(C)c4c3[C@@H](O2)[C@H](O)[C@]2(C)CC[C@H](C(C)C)[C@H]42)cc(O)c(=O)c1C`, the figures for the CC50 in test [1] and in test [3] were 100 nM and 120 nM, respectively. The negative-log IC50 (pIC50) in test [2], in test [4] and in test [5] was less than 4.00 each time.
In the case of `CC(=O)N[C@H](O)[C@H](O)[C@]1(C)CC[C@H](C(C)C)[C@@H]1c1cc([C@]2(O)Cc3cc(O)c(=O)c(C)c4c3[C@@H](O2)[C@H](O)[C@]2(C)CC[C@H](C(C)C)[C@H]42)cc(O)c(=O)c1C`, the CC50 amounted to 550 nM in test [1] and 440 nM in test [3]. Further, the pIC50 in test [2], in test [4] and in test [5] was less than 4.00 throughout.
For the molecule `Cc1c([C@H]2[C@@H](C(C)C)CC[C@@]2(C)C(=O)CNCCS(=O)(=O)O)cc([C@]2(O)Cc3cc(O)c(=O)c(C)c4c3[C@@H](O2)[C@H](O)[C@]2(C)CC[C@H](C(C)C)[C@H]42)cc(O)c1=O`, the CC50 in test [1] worked out at 110 nM; in test [3] it was 320 nM. Besides, the pIC50 in test [2], in test [4] and in test [5] was less than 4.00 in each case.
Turning to `CC(=O)O[C@@H](C=O)[C@]1(C)CC[C@H](C(C)C)[C@@H]1c1cc(/C(O)=C/c2cc(O)c(=O)c(C)c3c2[C@@H](O)[C@H](O)[C@]2(C)CC[C@H](C(C)C)[C@H]32)cc(O)c(=O)c1C`, the RatioLC50 in test [6] was 17. Moreover, the CC50 is 380 nM in test [1] and 40 nM in test [3]. Also, the negative-log IC50 (pIC50) in test [2], in test [4] and in test [5] was less than 4.00 each time.
Regarding `COc1cccc2c1C(=O)c1c(O)c3c(c(O)c1C2=O)C[C@@](O)(C(=O)CO)C[C@@H]3O[C@H]1C[C@H](N)[C@H](O)[C@H](C)O1` [DOXORUBICIN], the results for the CC50 in test [1] and in test [3] were 520 nM and 700 nM, respectively.
For `CC(=O)O[C@@H](C=O)[C@]1(C)CC[C@H](C(C)C)[C@@H]1c1cc([C@]2(O)Cc3cc(O)c(=O)c(C)c4c3[C@@H](O2)[C@H](O)[C@]2(C)CC[C@H](C(C)C)[C@H]42)cc(O)c(=O)c1C` [GUKULENIN A], the values for the CC50 in test [1] and in test [3] were 320 nM and 260 nM, respectively. The pIC50 in test [2], in test [4] and in test [5] was less than 4.00 each time.
